Most compounds without a hit are left out; they make up all but 4.3% or so of the library.
DYRK1A inh – rat Dyrk1A kinase inhibitors, primary screen, biochemical, single point, plate reader. Dual specificity tyrosine-phosphorylation-regulated kinase 1A (Rattus norvegicus), Q63470. ADP-Glo luminescence, NFATc1 peptide. inhibition, % at 12.5 µM. 310,000 compounds, 0.43% hits. AID 504441, 2011; in the data active = inhibition above about 50%
CAL PDZ FP-1 – CAL PDZ peptide-binding inhibitors, primary screen, biochemical, fluorescence polarization, Cer-tagged CAL PDZ, HTS | purified CAL PDZ, TMR-peptide fluorescence polarization, 1 h | 330,000 compounds, 0.02% hits | inhibition, % at 20 µM | Golgi-associated PDZ and coiled-coil motif-containing protein (Homo sapiens), Q9HD26 | AID 504414, 2011;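 active = highest replicate inhibition of at least 40%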
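System: purified tagged CAL PDZ domain construct (CerCALP). Schedule: 1 h incubation at room temperature before polarization reading. Medium: 25 mM sodium phosphate pH 7.4, 150 mM NaCl, TCEP, IgG, Thesit. Read-out: percent inhibition from loss of millipolarization. Measured by: FP readout, S and P plane fluorescence. Probe or stimulus: fluorescent TMR peptide probe.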
CAL PDZ FP-2 – untagged CAL PDZ binding inhibitors, primary screen, biochemical, fluorescence polarization, HTS. 300,000 compounds, 0.92% hits. inhibition, % at 24.9 µM. AID 602252, 2012. Golgi-associated PDZ and coiled-coil motif-containing protein (Homo sapiens), Q9HD26. purified CAL PDZ, TMR-peptide fluorescence polarization, 1 h;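 active = mean inhibition of at least 30% with at least half of replicates also reaching 30%; inconclusive = no clear call, values can overlap the other calls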
Rtt109 HAT inh – inhibitors of C. albicans Rtt109/Vps75 HAT, primary screen, biochemical, ThioGlo CoA-SH fluorescence, plate reader | inhibition, % at 34.9 µM | purified Rtt109/Vps75, 4 h | AID 540336, 2011 | Histone acetyltransferase RTT109 (Candida albicans (strain SC5314 / ATCC MYA-2876)), … | 330,000 compounds, 0.16% hits;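 active = inhibition of at least 50% in every replicate; inconclusive = best replicate reaches 50% inhibition but some replicates fall short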
Target sequence (Q5AAJ8 whole entry, looked up): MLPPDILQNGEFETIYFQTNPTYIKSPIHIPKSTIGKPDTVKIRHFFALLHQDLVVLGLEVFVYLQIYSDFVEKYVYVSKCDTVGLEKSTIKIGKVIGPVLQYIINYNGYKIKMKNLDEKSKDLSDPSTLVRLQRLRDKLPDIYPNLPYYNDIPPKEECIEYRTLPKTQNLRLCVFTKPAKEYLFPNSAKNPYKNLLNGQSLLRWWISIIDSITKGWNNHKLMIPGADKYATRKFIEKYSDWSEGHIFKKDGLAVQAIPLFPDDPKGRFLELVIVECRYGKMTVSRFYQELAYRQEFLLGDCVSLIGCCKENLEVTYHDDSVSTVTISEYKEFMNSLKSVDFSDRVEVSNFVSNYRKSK
ALR inh – inhibitors of human ALR sulfhydryl oxidase, primary screen, biochemical, H2O2 detection, HRP-luminol luminescence, single point | FAD-linked sulfhydryl oxidase ALR (Homo sapiens), P55789 | purified ALR, DTT oxidation | inhibition, % (test concentration not listed) | 290,000 compounds, 3.8% hits;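 active = mean replicate inhibition above about 79%, with every replicate also reaching it, limit read from the data; inconclusive = only one of the two criteria met; inactive = mean below limit and not every replicate reaching it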
Target sequence (P55789 whole entry, looked up): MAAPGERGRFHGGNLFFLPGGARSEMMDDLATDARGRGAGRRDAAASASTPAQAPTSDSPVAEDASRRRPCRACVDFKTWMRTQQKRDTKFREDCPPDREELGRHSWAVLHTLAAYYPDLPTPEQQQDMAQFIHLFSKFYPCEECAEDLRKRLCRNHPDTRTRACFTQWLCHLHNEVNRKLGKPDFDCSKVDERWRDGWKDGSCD
Each line names hits and unclear results; the compound was inactive in the other large screens.

Cc1ccc2sc(NNC(=O)C3=COCCO3)nc2c1C	Rtt109 HAT inh 59.4, ALR inh 98.9
Nc1ccc(-c2cc(N)n(-c3ccccc3)n2)cc1	ALR inh 93.2
Fc1ccc(-c2ccc3c(c2)C2CC3CCN2Cc2ccc3c(c2)OCO3)cc1 (stereo not drawn)	none (no result: DYRK1A inh, ALR inh)
COc1c(C)cccc1C(=O)Nc1ccc(N2CCN(C(=O)c3ccccc3C)CC2)cc1	none
Cc1noc(NS(=O)(=O)c2ccc(NC(=O)CSc3nc4ccccc4[nH]3)cc2)c1C	none
O=C(NCCCN1CCOCC1)c1ccc2c(c1)N(Cc1ccccc1)C(=O)c1ccccc1S2	none
CCCCC1=NN2CCS(=O)(=O)N=C2S1	none (no result: CAL PDZ FP-2)
CCn1c2ccccc2c2cc(/C=C(/C#N)C(N)=S)ccc21	none (no result: DYRK1A inh, ALR inh)
O=C1NN(c2ccccc2)C(=O)/C1=C\c1cccc(OC(=O)c2cccs2)c1	ALR inh 89
CC(=O)Nc1cccc(/C(C)=N/NS(=O)(=O)c2ccccc2)c1	none
CCOC(=O)C1CCN(C(=O)CS(=O)Cc2nc(-c3ccc(C)cc3)oc2C)CC1 (stereo not drawn)	ALR inh 99.7
N#C/C(=C\c1c[nH]c2ccccc12)C(=O)NC1CC1	none (no result: CAL PDZ FP-1)
O=C(NCc1ccccc1CN1CCCC1)c1cc2ccccc2o1	none
S=c1nc(-c2ccco2)[nH][nH]1	ALR inh 98.7
COc1cccc2c1Oc1ncccc1N(C(=O)CCC(=O)NCc1ccc(F)cc1)C2	Rtt109 HAT inh 51
O=c1cc(-c2cccc([N+](=O)[O-])c2)[nH][nH]1	ALR inh 82
S=C(Nc1ccccc1)N(CCN1CCOCC1)Cc1cccc(Cl)c1	none (no result: ALR inh)
Cc1ccc(NC2CCCN(C(=O)c3ccc(C)c(N4CCNC4=O)c3)C2)cc1C (stereo not drawn)	ALR inh 93
COc1ccc(N2CC(C(=O)Nc3nnc(SCc4cccnc4)s3)CC2=O)cc1 (stereo not drawn)	none
Nc1ccc(C(=O)N/N=C/c2ccc(N3CCOCC3)s2)cc1	none (no result: DYRK1A inh, ALR inh)
O=c1c2cc3c(cc2[nH]c(=S)n1C1CCN(Cc2ccccc2)CC1)OCO3	ALR inh 93.1 (no result: DYRK1A inh)
Cc1noc(NS(=O)(=O)c2ccc(NC(=O)CSc3n[nH]c(-c4ccccc4)n3)cc2)c1C	none
CC(=O)Nc1ccc(SC[C@H](c2ccccc2)N2CCN(CCc3ccccc3)CCC2=O)cc1	ALR inh 98.0 (no result: DYRK1A inh, CAL PDZ FP-1, CAL PDZ FP-2, Rtt109 HAT inh)
COCc1cc(C)nc(OCC(=O)N/N=C/c2ccc(O)cc2)c1C#N	ALR inh 99 (no result: CAL PDZ FP-2)
CCOc1cc(/C=N/Nc2ncnc(Cl)c2N)ccc1O	ALR inh 98.8
Cc1ccc(Nc2c(-c3ccc(C)o3)nc3cnccn23)cc1	none (no result: ALR inh)
CC(Oc1ccc(Cl)cc1Cl)C(=O)Nc1ccc(O)cc1 (stereo not drawn)	ALR inh 98
O=C(Nc1ccc(O)cc1)c1cccc(Oc2ccc([N+](=O)[O-])cc2)c1	ALR inh 99
O=C(CCn1c(=O)oc2ccccc21)N1CCCCCC1	none (no result: CAL PDZ FP-1)
COCCn1c(SCC(=O)NC2CCCC2)nc2c(c1=O)SCC2	none
CCOC(=O)C1(CCCc2ccccc2)CCN(C(=O)c2cnn(CC)c2)CC1	none (no result: CAL PDZ FP-2)
COc1ccc(-c2ccnc3[nH]n(-c4ccccc4)c(=O)c23)cc1	CAL PDZ FP-2 60
Cc1[nH]c(=O)c(C#N)c(C)c1CCC(=O)NCc1cccc(C(F)(F)F)c1	none
COc1ccccc1-c1ccc(SCc2ccc(C)cc2)nn1	none
C/C(=N\Nc1nc2ccccc2[nH]1)c1ccc(C)o1	ALR inh 99
COC(=O)c1ccc2nc(C)cc(Nc3ccc(N(C)C)cc3)c2c1	ALR inh 99 (no result: CAL PDZ FP-2)
O=C(CN(Cc1ccccc1)C(=O)c1cccc([N+](=O)[O-])c1)Nc1c(Cl)cc(Cl)cc1Cl	none (no result: DYRK1A inh)
c1ccc2sc(N3CCCN(Cc4nc(-c5cnccn5)no4)CC3)nc2c1	none
COCC(=O)Nc1ccc(Nc2ccccc2)cc1	none (no result: ALR inh)
CN1C(=O)/C(=C/c2ccccc2F)Sc2ccc(C(=O)N3CCCC3)cc21	none
Cc1[nH]n(-c2cccc([N+](=O)[O-])c2)c(=O)c1-c1ccccc1	ALR inh 88.8
COc1ccc(CNC(=O)COC(=O)/C=C/c2cccc(Br)c2)cc1	none (no result: DYRK1A inh)
Cc1ccccc1Cn1nnc(-c2ccc(F)cc2)n1	ALR inh 92.9
COc1ccc(NS(=O)(=O)c2cc(N)ccc2N2CCCC2)cc1	none (no result: DYRK1A inh)
CCC1(c2ccc(F)cc2)NC(=O)N(CC(=O)N2CCN(C(=O)c3cccs3)CC2)C1=O (stereo not drawn)	none (no result: ALR inh)
COc1cccc(-c2nc(CS(=O)(=O)CC(=O)NCc3ccccc3)c(C)o2)c1	none (no result: ALR inh)
Cn1cnnc1SCC(=O)Nc1cc(S(=O)(=O)N2CCCCC2)ccc1Cl	none
CC1CCCC(NC(=O)COC(=O)COc2cccc(F)c2)C1C (stereo not drawn)	none (no result: DYRK1A inh)
Cc1ccc(OC(C)C(=O)N2CC(=O)Nc3ccccc32)cc1 (stereo not drawn)	none
CCOc1cc(/C=N/Nc2nnc(C)n2N)ccc1O	ALR inh 99.4
CNC(=O)CC1C(=O)N(c2ccc(Cl)cc2)C(=S)N1NC(=O)c1cccc(F)c1 (stereo not drawn)	none
O=C(c1cccnc1)N1CCN(c2ccc3ccccc3n2)CC1	none (no result: Rtt109 HAT inh)
Cc1ccccc1C1CC(=O)c2ccccc2C1C (stereo not drawn)	none (no result: ALR inh)
CC(=O)Nc1cccc(NC(=O)CSc2nnnn2Cc2ccccc2)c1	ALR inh 99 (no result: CAL PDZ FP-1)
COc1cc(/C=N/NC(=O)CNC(=O)c2ccco2)ccc1O	ALR inh 99.3
CC(Sc1nc2ccccc2s1)C(=O)Nc1nnc(C(C)C)s1 (stereo not drawn)	none
CCOc1c(CNCCCSc2nc(C)cc(C)n2)cccc1OC	none (no result: CAL PDZ FP-2)
Cc1ccc(Nc2nc(N)nc(CSc3nccn3C)n2)c(C)c1	CAL PDZ FP-2 38.3
Cc1cccc(N2CCN(C(=O)/C=C/c3cccs3)CC2)c1C	none
O=[N+]([O-])c1cccc(CP(=O)(c2ccccc2)c2ccccc2)c1	CAL PDZ FP-2 60.2 (no result: ALR inh)
CCN(CC(=O)Nc1c(F)cccc1F)C(=O)Cn1[nH]c(=O)c2ccccc2c1=O	CAL PDZ FP-2 78 (no result: ALR inh)
CC(C)n1cnnc1SCC(=O)Nc1ccc(N2CCCCC2)cc1	ALR inh 99
